Screening data: PubChem BioAssay, several laboratories
SMARCA2 act – SMARCA2 function activation, primary screen. MG213 cells, MMTV-luciferase reporter, dexamethasone, overnight. activation, % at 9.1 µM. 370,000 tested, 1% active. AID 652017; in the data active means activation above about 7.8%;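 further: 0% = vehicle wells and 100% = reference activator wells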
ASAP1 inh – inhibitors of human ASAP1 ArfGAP activity; 360,000 tested, 0.19% active; Q9ULH1; ASAP1-stimulated ARF1 GTP hydrolysis, GDP FP detection; inhibition, % at 16.5 µM; in the data active means inhibition above about 25%;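 further: 0% = vehicle with enzyme and substrate and 100% = no enzyme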
Target sequence (Q9ULH1 325-724 limits assumed): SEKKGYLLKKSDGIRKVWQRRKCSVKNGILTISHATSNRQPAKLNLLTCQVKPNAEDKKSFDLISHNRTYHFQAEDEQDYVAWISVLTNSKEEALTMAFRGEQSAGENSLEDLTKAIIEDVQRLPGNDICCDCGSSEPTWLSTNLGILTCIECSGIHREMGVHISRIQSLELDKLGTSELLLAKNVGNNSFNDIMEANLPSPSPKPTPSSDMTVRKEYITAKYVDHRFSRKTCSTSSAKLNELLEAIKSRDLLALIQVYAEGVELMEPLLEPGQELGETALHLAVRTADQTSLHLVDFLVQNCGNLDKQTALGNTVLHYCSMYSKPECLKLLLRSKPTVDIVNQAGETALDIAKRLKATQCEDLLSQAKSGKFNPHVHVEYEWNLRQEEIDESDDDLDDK
esBAF inh – SWI/SNF esBAF complex inhibition. mouse ES cells, Bmi1-luciferase knock-in reporter, 24 h; 100% = twice the neutral-well signal. reporter increase, % at 12.5 µM. 350,000 tested, 2% active. AID 602393; in the data active means activation above about 40%;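 further: 0% = median of the plate's neutral control wells and 100% = double that signal; a rise in the Bmi1 reporter signal indicates esBAF inhibition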
ARFGAP1 inh – rat ARFGAP1 inhibition. inhibition, % at 16.5 µM. AID 651572. 360,000 tested, 0.26% active. Arfgap1-stimulated ARF1 GTP hydrolysis, GDP FP detection;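 active means inhibition above a per-plate limit, mean inhibition of low control wells plus 3 SD, cut at about 25% in these data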;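 further: 0% = DMSO wells with enzyme and 100% = wells lacking Arfgap1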
Target sequence (Q62848 1-136 limits assumed): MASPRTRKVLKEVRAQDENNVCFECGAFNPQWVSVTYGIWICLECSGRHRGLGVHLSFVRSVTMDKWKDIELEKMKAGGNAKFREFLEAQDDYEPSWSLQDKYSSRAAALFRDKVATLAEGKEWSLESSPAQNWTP
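System: truncated rat Arfgap1 GAP domain / Benchmarks: high control wells lacking Arfgap1, low control full reaction with DMSO / Times: compound-enzyme preincubation 20 min, reaction 120 min, detection 60 min, 25 °C / Repeats: one replicate per compound / Also added: human ARF1(Δ1-17)-GTP substrate / Measured by: Tracer-displacement fluorescence polarization with EDTA stop, 620/688 nm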
SMARCA2 act conf – SMARCA2 activation, confirmation screen; activation, % at 9.1 µM; 3,500 tested, 30% active; shares compounds with SMARCA2 act; MG213 cells, MMTV-luciferase with dexamethasone, luminescence, overnight; MG213 cells expressing E1A, Rb sequestered; DMSO wells 0%, reference activator 100%;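 active means activation above its plate's cutoff, the mean activation of tested wells plus 3 SD, cut at about 7.9% in these data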
VP16 Luc act – activates GAL4-VP16 luciferase, flagging SMARCA2 activator hits; shares compounds with SMARCA2 act; HEK293 GAL4-VP16 pG5luc reporter, luciferase luminescence; scaled: DMSO wells 0%, SAHA wells 100%; activation, % at 9.1 µM; 3,500 tested, 41% active;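 active means activation above the solvent-only control well mean plus 3 SD, averaged across control plates, cut at about 5.2% in these data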
An asterisk follows results filed as active. Only some compounds are listed: those with a hit (about 2.6% of all), similar ones and a draw of the others.

`C[C@H](CO)N1C[C@H](C)[C@@H](CN(C)Cc2ccc(Oc3ccccc3)cc2)Oc2c(NC(=O)c3nc4ccccc4s3)cccc2C1=O` gave esBAF inh 4.
Screening COc1ccccc1NC(=O)CSc1nncn1-c1cccnc1 returned SMARCA2 act 13*, ASAP1 inh 3, esBAF inh -8, ARFGAP1 inh -6, SMARCA2 act conf 0 and VP16 Luc act 0.
CCCn1cc(SCC(=O)Nc2nnc(C)s2)c2ccccc21 was read as SMARCA2 act -4, ASAP1 inh -11, esBAF inh 1 and ARFGAP1 inh -9.
For CC(=O)Nc1nc2c(C)c(Cl)ccc2s1 the results were SMARCA2 act -4, ASAP1 inh 3, esBAF inh 4 and ARFGAP1 inh -8.
Screening CN1C(=O)c2cc(NC(=O)Nc3ccccc3)ccc2OC[C@H]2O[C@H](CC(=O)NC3CCC3)CC[C@@H]21 returned esBAF inh 2.
CCCCC#Cc1ccccc1COC[B-](F)(F)F was read as SMARCA2 act 17*, ASAP1 inh 5, ARFGAP1 inh 1, SMARCA2 act conf 7.9* and VP16 Luc act 5.9*.
For O=C(CCN1C(=O)COc2ccccc21)NCCN1CCN(c2ccccc2F)CC1 the results were SMARCA2 act 8.7*, ASAP1 inh 2, ARFGAP1 inh -4, SMARCA2 act conf -1 and VP16 Luc act 2.
Screening Cc1csc(NC(=O)CSc2ccccc2F)n1 returned SMARCA2 act 8.4*, ASAP1 inh 4, ARFGAP1 inh 10, SMARCA2 act conf 2 and VP16 Luc act 4.
Screening O=C(/C=C\c1ccc(-c2ccccc2)o1)c1ccccc1 returned SMARCA2 act 8.2*, ASAP1 inh 14, ARFGAP1 inh 6, SMARCA2 act conf 16* and VP16 Luc act 8.1*.
`Fc1ccc(/C=C\c2nccc3c2[nH]c2ccccc23)cc1` gave SMARCA2 act 16*, ASAP1 inh 18, esBAF inh 12, ARFGAP1 inh 17, SMARCA2 act conf 4 and VP16 Luc act 3.
Screening C[C@@H]1CN([C@@H](C)CO)S(=O)(=O)c2ccc(/C=C/c3ccccc3)cc2O[C@@H]1CN(C)C(=O)NC1CCCCC1 returned esBAF inh -7.
Cn1cc(-c2nnc(-c3ccccc3)o2)c2ccccc21 was read as SMARCA2 act 13*, ASAP1 inh 19, esBAF inh -15, ARFGAP1 inh -11, SMARCA2 act conf 6 and VP16 Luc act 7.2*.
CCCS(=O)(=O)Nc1ccc(Nc2c3ccccc3nc3ccccc23)c(OC)c1 was read as SMARCA2 act 15*, ASAP1 inh 3, ARFGAP1 inh 7, SMARCA2 act conf 24* and VP16 Luc act 3.
Screening O=C(Nc1cccc(Cl)c1)Nc1cccc(C(=O)O)c1 returned SMARCA2 act 14*, ASAP1 inh 3, ARFGAP1 inh 1, SMARCA2 act conf 7.9* and VP16 Luc act 4.
`C[C@H]1CN([C@@H](C)CO)S(=O)(=O)c2ccc(C3=CCCC3)cc2O[C@H]1CN(C)CC1CCOCC1` gave esBAF inh -1.
C[C@H]1CN([C@@H](C)CO)C(=O)CCCn2cc(nn2)CO[C@@H]1CN(C)C(=O)c1ccc(N2CCN(C)CC2)cc1 was read as SMARCA2 act 8.2*, ASAP1 inh -3, esBAF inh -2, ARFGAP1 inh 0, SMARCA2 act conf -1 and VP16 Luc act -1.
For COc1ccc2nc(NC(=O)Nc3cccc4ccccc34)sc2c1 the results were SMARCA2 act 2, ASAP1 inh -1 and ARFGAP1 inh 4.
For CCn1c(O)c(N=Nc2ccc(Cl)c(C(=O)O)c2)c2ccccc21 the results were SMARCA2 act 11*, ASAP1 inh 5, ARFGAP1 inh -8, SMARCA2 act conf -4 and VP16 Luc act 1.
`O=C(CCc1ccccc1)Nc1ccc2c(c1)OCCO2` gave SMARCA2 act 8.2*, ASAP1 inh 5, esBAF inh 27, ARFGAP1 inh -3, SMARCA2 act conf 10* and VP16 Luc act 11*.
`CC(=O)N(C)C[C@@H]1Oc2ncc(C#Cc3cccc(F)c3)cc2C(=O)N([C@H](C)CO)C[C@@H]1C` gave esBAF inh -4.
For C[C@@H]1CN([C@H](C)CO)C(=O)Cc2cc(NS(=O)(=O)c3ccc(Cl)cc3)ccc2O[C@H]1CN(C)C(=O)Nc1cccc2ccccc12 the results were esBAF inh -4.
`CCNC(=O)c1ccc(NC(=O)CC2SC(N3CCCCC3)=NC2=O)cc1` (stereo not drawn) gave SMARCA2 act 1, ASAP1 inh 2, esBAF inh -1 and ARFGAP1 inh -6.
`CN1CCN(S(=O)(=O)c2cccc(C(=O)Nc3sc4c(c3-c3nc5ccccc5[nH]3)CCCC4)c2)CC1` gave SMARCA2 act 21*, ASAP1 inh 18, ARFGAP1 inh 6, SMARCA2 act conf 4 and VP16 Luc act 4.
CCC(=O)NC(=S)Nc1cccc(NC(=O)c2ccc(Cl)cc2Cl)c1 was read as SMARCA2 act 2, ASAP1 inh -1, esBAF inh 4 and ARFGAP1 inh 2.
Screening Cc1ccc(C(=O)N2CCCC(C(F)(F)F)C2)cc1S(=O)(=O)N1CCOCC1 (stereo not drawn) returned SMARCA2 act 8.0*, ASAP1 inh -3, esBAF inh 0, ARFGAP1 inh 4, SMARCA2 act conf -1 and VP16 Luc act 0.
Screening COc1ccc(C(=O)Nc2cccc(/C(C)=N\NC(=O)c3ccoc3C)c2)cc1OC returned SMARCA2 act 8.4*, ASAP1 inh 3, esBAF inh 14, ARFGAP1 inh 3, SMARCA2 act conf -3 and VP16 Luc act 7.9*.
`COCCNC(=O)c1cccc2c(-c3cccc(C(N)=O)c3)coc12` gave SMARCA2 act 5, ASAP1 inh -2, esBAF inh 2 and ARFGAP1 inh 1.
C[C@@H]1CCCCO[C@H](CN(C)C(=O)Nc2ccccc2)[C@H](C)CN([C@H](C)CO)C(=O)c2cc(NC(=O)NC3CCCCC3)ccc2O1 was read as esBAF inh -6.
`C[C@H]1CN([C@@H](C)CO)C(=O)c2cc(-c3cccc(C#N)c3)cnc2O[C@H]1CN(C)Cc1cncnc1` gave esBAF inh -6.
Cc1ccccc1OCc1nc2c3c(ncn2n1)-c1ccccc1CC31CCCC1 was read as SMARCA2 act 1, ASAP1 inh 8, esBAF inh -1 and ARFGAP1 inh 6.
For COc1cc(F)ccc1-c1csc(C(NC(C)=O)c2cccc(F)c2)n1 (stereo not drawn) the results were SMARCA2 act 10*, ASAP1 inh 15, esBAF inh -1, ARFGAP1 inh -1, SMARCA2 act conf 2 and VP16 Luc act 1.
Cc1nn(C)c(C(=O)N/N=C/c2ccc(Br)cc2)c1Cl was read as SMARCA2 act -1, ASAP1 inh -2, esBAF inh 9 and ARFGAP1 inh 2.
